The values that follow come from ChEMBL document CHEMBL1153304, “2,4-Diaminopyridine delta-opioid receptor agonists and their associated hERG pharmacology” (Bioorg Med Chem Lett, 2009).

Calls of active or inactive are those of the source. The calls are words filed in the database; no cut-off is given here.

The Ki is a dissociation constant, usually derived from enzyme kinetics or from competition with a known ligand. Read a low Ki as higher affinity. What is called Emax is the maximal effect, on the per cent scale that the assay sets. As usually defined, the EC50 is the concentration giving half of the maximal effect. One may read the clearance as a measure of how efficiently the substance is removed, as volume per time. A higher clearance goes with efficient removal. As a reminder, the microsomal CLint is a measure of how fast metabolising enzymes remove a compound, apart from limits set by blood flow.

Mu-type opioid receptor, sequence (P35372 whole entry): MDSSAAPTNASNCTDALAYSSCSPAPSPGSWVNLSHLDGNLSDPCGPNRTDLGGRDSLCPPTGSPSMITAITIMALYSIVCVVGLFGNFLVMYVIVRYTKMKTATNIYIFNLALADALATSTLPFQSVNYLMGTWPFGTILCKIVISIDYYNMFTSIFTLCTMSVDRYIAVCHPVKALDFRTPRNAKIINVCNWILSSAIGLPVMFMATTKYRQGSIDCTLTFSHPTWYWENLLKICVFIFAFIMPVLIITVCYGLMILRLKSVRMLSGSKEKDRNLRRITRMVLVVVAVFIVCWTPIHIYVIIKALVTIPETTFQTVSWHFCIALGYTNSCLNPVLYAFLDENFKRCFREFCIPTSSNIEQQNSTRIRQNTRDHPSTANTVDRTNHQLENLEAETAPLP

One series is filed under the species Canis familiaris. Put plainly: Effect on QTC prolongation in Beagle dog at 291 nM free plasma concentration. Type of series: functional, organism-based. As to conditions: Canis lupus familiaris.
Take `CN(C)C(=O)[C@H]1CC2(CCN(c3cc(N)ccn3)CC2)c2ccccc21`: the outcome was Active.

The target of another series is Voltage-gated inwardly rectifying potassium channel KCNH2 (Homo sapiens, UniProt Q12809). Description: Inhibition of human ERG.
Voltage-gated inwardly rectifying potassium channel KCNH2, sequence (Q12809 whole entry): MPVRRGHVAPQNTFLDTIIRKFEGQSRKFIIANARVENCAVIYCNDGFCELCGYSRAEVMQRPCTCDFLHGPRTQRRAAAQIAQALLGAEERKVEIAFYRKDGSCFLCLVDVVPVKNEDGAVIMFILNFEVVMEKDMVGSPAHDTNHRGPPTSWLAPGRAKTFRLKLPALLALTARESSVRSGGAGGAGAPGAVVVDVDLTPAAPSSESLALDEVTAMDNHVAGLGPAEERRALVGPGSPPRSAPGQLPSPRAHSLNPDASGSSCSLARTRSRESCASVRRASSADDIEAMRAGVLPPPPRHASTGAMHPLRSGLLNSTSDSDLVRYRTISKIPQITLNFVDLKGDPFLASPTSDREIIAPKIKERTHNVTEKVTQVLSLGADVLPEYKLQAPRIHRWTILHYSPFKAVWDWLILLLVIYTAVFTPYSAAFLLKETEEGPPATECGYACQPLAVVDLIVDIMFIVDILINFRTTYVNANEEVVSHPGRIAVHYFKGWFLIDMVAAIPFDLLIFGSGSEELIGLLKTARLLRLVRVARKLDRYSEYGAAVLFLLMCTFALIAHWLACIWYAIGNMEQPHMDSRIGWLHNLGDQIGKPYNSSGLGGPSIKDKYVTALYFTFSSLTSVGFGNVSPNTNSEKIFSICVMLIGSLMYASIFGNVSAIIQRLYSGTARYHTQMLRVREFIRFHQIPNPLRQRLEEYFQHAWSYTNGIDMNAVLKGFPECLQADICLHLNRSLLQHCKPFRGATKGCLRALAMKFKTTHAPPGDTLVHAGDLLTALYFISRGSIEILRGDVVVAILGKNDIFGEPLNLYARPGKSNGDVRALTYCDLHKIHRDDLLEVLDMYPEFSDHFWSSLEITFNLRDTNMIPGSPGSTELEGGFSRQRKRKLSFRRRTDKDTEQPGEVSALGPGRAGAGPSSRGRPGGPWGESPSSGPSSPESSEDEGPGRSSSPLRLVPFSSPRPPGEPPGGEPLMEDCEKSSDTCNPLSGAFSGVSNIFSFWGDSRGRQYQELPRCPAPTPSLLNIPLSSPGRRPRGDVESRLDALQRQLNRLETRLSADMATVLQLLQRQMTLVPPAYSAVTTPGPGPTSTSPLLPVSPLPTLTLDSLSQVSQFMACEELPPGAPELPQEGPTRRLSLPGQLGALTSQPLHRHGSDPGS
Conditions: not given
`Nc1ccnc(N2CCC(n3c(=O)n(-c4ccccc4)c4cccnc43)CC2)c1`: the Ki was determined as 903 nM.
Consider `COc1cccc(C2(C)CN(c3cc(N)ccn3)C2)c1`, for which the Ki amounted to 1840 nM.
Regarding `COc1ccc(C(=O)NC2(c3ccccc3)CCN(c3cc(N)ccn3)CC2)cc1Cl`, the affinity, expressed as Ki, was 343 nM. Against the preceding molecule, the Ki is about 5.4-fold lower.
For the molecule `CCN(CC)C(=O)[C@H]1OC2(CCN(c3cc(N)ccn3)CC2)c2ccccc21`, the inhibition constant Ki was greater than 10000 nM.
Still for that read-out and setting: in the case of `COc1cccc(C(=O)N(c2ccccn2)C2CCN(c3cc(N)ccn3)CC2)c1` it was 9690 nM; in that of `COc1ccc(-n2c(=O)n(C3CCN(c4cc(N)ccn4)CC3)c3ncccc32)cc1`, 865 nM; in that of `Nc1ccnc(N2CCC(n3c(=O)n(CC4CC4)c4cccnc43)CC2)c1`, 746 nM.
`Nc1ccnc(N2CCC(NC(=O)c3ccccn3)(c3ccccc3)CC2)c1`: affinity was put at a Ki of 548 nM.
On the same count and under the same terms, in the case of `Nc1ccnc(N2CCC3(CC2)OC(c2ccccc2)c2ccccc23)c1` (stereo unspecified) it was 18 nM.

Tested on in the next series: not listed separately
Put plainly: Selectivity for human recombinant DOR over mu opioid receptor.
Conditions: not given
Regarding `COc1cccc(C2(C)CN(c3cc(N)ccn3)C2)c1`, the fold change (FC) came to 2.
For `COc1ccc(C(=O)NC2(c3ccccc3)CCN(c3cc(N)ccn3)CC2)cc1Cl`, the fold change (FC) turned out to be 50.
Consider `Nc1ccnc(N2CCC3(CC2)OCc2ccccc23)c1`, for which the fold change (FC) came out at 50.
Still for that read-out and setting: the result for `COc1ccc(C(=O)NC2(c3ccccc3)CCN(c3cc(N)ccn3)CC2)c(OC)c1` reads 50.
On to `Nc1ccnc(N2CCC(C(=O)N3CCc4ccccc4C3)(c3ccccc3)CC2)c1`, for which the fold change (FC) was 50.
As for `CCN(CC)C(=O)[C@H]1OC2(CCN(c3cc(N)ccn3)CC2)c2ccccc21`, the fold change (FC) stood at 50.
Regarding `Nc1ccnc(N2CCC(NC(=O)[C@@H]3CCCO3)(c3ccccc3)CC2)c1`, the fold change (FC) stood at 50.
As to `CN(C)C(=O)[C@H]1CC2(CCN(c3cc(N)ccn3)CC2)c2ccccc21`, the fold change (FC) is 50.
With `COc1ccc(CNC(=O)C2(c3ccccc3)CCN(c3cc(N)ccn3)CC2)cc1`, the fold change (FC) is 50.
Still for that read-out and setting: in the case of `CCOC(=O)N1CCN(C(=O)C2(c3ccccc3)CCN(c3cc(N)ccn3)CC2)CC1` it was 17; in that of `Nc1ccnc(N2CCC(NC(=O)c3ccccn3)(c3ccccc3)CC2)c1`, 50.
Regarding `Nc1ccnc(N2CCC3(CC2)OC(c2ccccc2)c2ccccc23)c1` (stereo unspecified), the fold change (FC) was 50.
Regarding `CC(=O)C1(c2ccccc2)CCN(c2cc(N)ccn2)CC1`, the fold change (FC) is 50.

For a further series, the target named is T1, Delta-type opioid receptor (Homo sapiens, UniProt P41143). Put plainly: Agonist activity at human recombinant delta opioid receptor expressed in CHO cells assessed as inhibition of forskolin-stimulated cAMP production by ALPHAscreen assay relative to BW373U86.
T1 sequence (P41143 whole entry): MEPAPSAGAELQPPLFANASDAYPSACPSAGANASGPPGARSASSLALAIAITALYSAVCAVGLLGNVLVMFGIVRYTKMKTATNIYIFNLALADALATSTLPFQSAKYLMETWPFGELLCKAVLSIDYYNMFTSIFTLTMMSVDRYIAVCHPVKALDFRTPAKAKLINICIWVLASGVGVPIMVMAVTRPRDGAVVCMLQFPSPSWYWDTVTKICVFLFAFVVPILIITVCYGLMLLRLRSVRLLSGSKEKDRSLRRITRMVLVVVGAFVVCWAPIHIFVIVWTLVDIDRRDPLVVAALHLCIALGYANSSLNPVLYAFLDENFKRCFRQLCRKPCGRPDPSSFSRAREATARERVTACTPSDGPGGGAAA
Conditions: not given
It counts as functional, cell-based. In outline: (§1)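 CHO cells stably expressing a Flp-In delta opioid receptor construct, grown in DMEM/F12 with 2 mM L-glutamine, 500 µg/ml hygromycin and 10% heat-inactivated FBS. Cells resuspended at 8000 cells/well in HEPES pH 7.4/HBSS buffer with 0.1% BSA, 10 mM MgCl2 and 0.5 mM IBMX. Forskolin 20 µM final, 30 min. cAMP read by ALPHAscreen with biotin-cAMP competition after overnight incubation. EC50 from percentage agonist activity.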
On the technique in general: Changes in cAMP serve as a functional read-out for many G protein-coupled receptors.
Consider `CC(=O)C1(c2ccccc2)CCN(c2cc(N)ccn2)CC1`, for which the Emax came to 100%.

Another series concerns the target Mu-type opioid receptor (Homo sapiens, UniProt P35372). Description: Agonist activity at mu opioid receptor. Type of series: functional.
Conditions: not given
`CC(=O)C1(c2ccccc2)CCN(c2cc(N)ccn2)CC1` displayed an EC50 greater than 10 µM.

Tested on in a further series: not listed separately
Description: Clearance in rat. As to conditions: in vivo.
Turning to `CN(C)C(=O)[C@H]1CC2(CCN(c3cc(N)ccn3)CC2)c2ccccc21`, the clearance was greater than 70 mL/min/kg.

The species named for the next series is Rattus norvegicus. Put plainly: Inhibition of neuropathic pain in rat electromyography model. Type of series: functional.
Conditions: not given
In outline: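 Rat electromyography (EMG) pain model. Agonist given by infusion protocol (bolus + continuous infusion) at 76 µg/kg + 72 µg/kg/hr, 240 µg/kg + 290 µg/kg/hr, or 660 µg/kg + 920 µg/kg/hr to reach target plasma levels. Mean free plasma concentration measured at each dose. Read-out: EMG response inhibition relative to control animals.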
In the case of `CN(C)C(=O)[C@H]1CC2(CCN(c3cc(N)ccn3)CC2)c2ccccc21`, the “inhibition (INH)” value is listed as 60%.

A further series has as its target T1, Delta-type opioid receptor. Description: Agonist activity at delta opioid receptor expressed in CHO cells assessed as inhibition of forskolin-stimulated cAMP production by ALPHAscreen assay. Type of series: functional, cell-based.
Conditions: not given
The procedure, abridged: as §1
In the case of `COc1cccc(C2(C)CN(c3cc(N)ccn3)C2)c1`, the half-maximal effective concentration (EC50) stood at 846 nM.
Still for that read-out and setting: the result for `COc1ccc(C(=O)NC2(c3ccccc3)CCN(c3cc(N)ccn3)CC2)cc1Cl` reads 59 nM; that for `Nc1ccnc(N2CCC3(CC2)OCc2ccccc23)c1`, 308 nM.
With `COc1ccc(C(=O)NC2(c3ccccc3)CCN(c3cc(N)ccn3)CC2)c(OC)c1`, the EC50 amounted to 14 nM.
Still for that read-out and setting: the result for `Nc1ccnc(N2CCC(C(=O)N3CCc4ccccc4C3)(c3ccccc3)CC2)c1` reads 13 nM; that for `CCN(CC)C(=O)[C@H]1OC2(CCN(c3cc(N)ccn3)CC2)c2ccccc21`, 12 nM.
Same read-out and setting: in the case of `Nc1ccnc(N2CCC(NC(=O)[C@@H]3CCCO3)(c3ccccc3)CC2)c1` it was 171 nM.
As for `Nc1ccnc(N2CCC(C(=O)Nc3ccc4ccccc4n3)(c3ccccc3)CC2)c1`, the EC50 is 5 nM.
As for `CN(C)C(=O)[C@H]1CC2(CCN(c3cc(N)ccn3)CC2)c2ccccc21`, the 50% effective concentration (EC50) is 27 nM.
For the molecule `COc1ccc(CNC(=O)C2(c3ccccc3)CCN(c3cc(N)ccn3)CC2)cc1`, the concentration for a half-maximal effect (EC50) was 17 nM.
For `CCOC(=O)N1CCN(C(=O)C2(c3ccccc3)CCN(c3cc(N)ccn3)CC2)CC1`, the EC50 came out at 24 nM.
`Nc1ccnc(N2CCC(NC(=O)c3ccccn3)(c3ccccc3)CC2)c1`: the EC50 turned out to be 60 nM.
On to `Nc1ccnc(N2CCC3(CC2)OC(c2ccccc2)c2ccccc23)c1` (stereo unspecified), for which the EC50 was 59 nM.
As to `CC(=O)C1(c2ccccc2)CCN(c2cc(N)ccn2)CC1`, the EC50 is 263 nM.

Tested on in another series: not listed separately
Description: Metabolic stability in human liver microsomes assessed as intrinsic clearance.
Conditions: not given
Type of series: ADME, Microsome. On the technique in general: Liver microsomes are vesicles of endoplasmic reticulum, rich in cytochrome P450 enzymes.
As for `Nc1ccnc(N2CCC(n3c(=O)n(-c4ccccc4)c4cccnc43)CC2)c1`, the microsomal CLint was found to be 19 µL/min/mg.
Regarding `Nc1ccnc(N2CCC(n3c(=O)n(Cc4ccccc4)c4cccnc43)CC2)c1`, the intrinsic metabolic clearance (microsomal CLint) amounted to 20 µL/min/mg.
Consider `COc1ccc(C(=O)NC2(c3ccccc3)CCN(c3cc(N)ccn3)CC2)cc1Cl`, for which the microsomal CLint stood at 69 µL/min/mg.
The same measure, in the same setting: in the case of `COc1ccc(C(=O)NC2(c3ccccc3)CCN(c3cc(N)ccn3)CC2)c(OC)c1` it was 43 µL/min/mg.
Same read-out and setting: in the case of `Nc1ccnc(N2CCC(N(C(=O)C3CC3)c3ccccn3)CC2)c1` it was less than 7 µL/min/mg.
Same read-out and setting: the result for `Nc1ccnc(N2CCC(C(=O)N3CCc4ccccc4C3)(c3ccccc3)CC2)c1` reads 46 µL/min/mg; that for `CCN(CC)C(=O)[C@H]1OC2(CCN(c3cc(N)ccn3)CC2)c2ccccc21`, 13 µL/min/mg; that for `COc1cccc(C(=O)N(c2ccccn2)C2CCN(c3cc(N)ccn3)CC2)c1`, 17 µL/min/mg.
In the case of `COc1ccc(-n2c(=O)n(C3CCN(c4cc(N)ccn4)CC3)c3ncccc32)cc1`, the intrinsic clearance (microsomal CLint) is 23 µL/min/mg.
Same read-out and setting: the result for `COc1ccc(C(=O)N(c2cc(C)ccn2)C2CCN(c3cc(N)ccn3)CC2)cc1` reads 12 µL/min/mg; that for `Nc1ccnc(N2CCC(NC(=O)[C@@H]3CCCO3)(c3ccccc3)CC2)c1`, 13 µL/min/mg; that for `Nc1ccnc(N2CCC(C(=O)Nc3ccc4ccccc4n3)(c3ccccc3)CC2)c1`, 22 µL/min/mg.
Same read-out and setting: the result for `CN(C)C(=O)[C@H]1CC2(CCN(c3cc(N)ccn3)CC2)c2ccccc21` reads less than 7 µL/min/mg; that for `COc1ccc(CNC(=O)C2(c3ccccc3)CCN(c3cc(N)ccn3)CC2)cc1`, 40 µL/min/mg; that for `Nc1ccnc(N2CCC(n3c(=O)n(CC4CC4)c4cccnc43)CC2)c1`, 13 µL/min/mg.
For `CCOC(=O)N1CCN(C(=O)C2(c3ccccc3)CCN(c3cc(N)ccn3)CC2)CC1`, the microsomal CLint worked out at 62 µL/min/mg.
Still for that read-out and setting: the result for `Nc1ccnc(N2CCC(NC(=O)c3ccccn3)(c3ccccc3)CC2)c1` reads 14 µL/min/mg; that for `Nc1ccnc(N2CCC(N(C(=O)C3CCCCC3)c3ccccn3)CC2)c1`, 80 µL/min/mg.
`Nc1ccnc(N2CCC3(CC2)OC(c2ccccc2)c2ccccc23)c1` (stereo unspecified): the microsomal CLint was 10 µL/min/mg.
The same measure, in the same setting: the result for `CC(=O)C1(c2ccccc2)CCN(c2cc(N)ccn2)CC1` reads less than 7 µL/min/mg.
